Reference: ChEMBL document CHEMBL1142362, “Synthesis and biological activity of simplified denoviose-coumarins related to novobiocin as potent inhibitors of heat-shock protein 90 (hsp90)” (Bioorg Med Chem Lett, 2008)
Active and inactive are the calls of the source. The rule behind the calls is not given here.

Key:
[1] = tested on: MCF7; test: Inhibition of HSP90 in human MCF7 cells assessed as decrease in ERalpha level at 100 uM after 16 hrs by Western blot analysis; type: cell-based
In short: (§1)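 Treated MCF-7 cell lysates were immunoblotted using the primary antibodies ERα (HC20) and Raf-1 (C12), with detection by a peroxidase-labelled secondary antibody. The control lysate came from DMSO-exposed cells. A nonspecific band served as the loading control.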

[2] = tested on: MCF7; test: Inhibition of HSP90 in human MCF7 cells assessed as decrease in Raf-1 level at 100 uM after 16 hrs by Western blot analysis; type: cell-based; in short: as §1
[3] = tested on: MELN; test: Effect on estradiol-induced transcription in human MELN cells assessed as increase in luciferase activity at 200 uM after 18 hrs relative to control; type: functional, cell-based
In short: (§2)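 MELN breast cancer cells were treated for 18 h with the compounds, with or without 0.1 nM estradiol. Luciferase activity was measured and expressed as fold induction relative to untreated control cells.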

[4] = tested on: MCF7; test: Reversal of inhibition of HSP90 in human MCF7 cells assessed as decrease in ERalpha level at 100 uM after 16 hrs in presence of MG132 by Western blot analysis; type: cell-based
[5] = tested on: MCF7; test: Inhibition of HSP90 in human MCF7 cells assessed as decrease in progesterone receptor A level; type: cell-based
In short: (§3)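 MCF-7 cells were exposed to increasing concentrations, and lysates were immunoblotted for PRA and PRB with a PR (Ab-8) primary antibody and a peroxidase-labelled secondary antibody. The control was a DMSO-exposed lysate. A nonspecific band served as the constant loading reference.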

[6] = tested on: MCF7; test: Inhibition of HSP90 in human MCF7 cells assessed as decrease in progesterone receptor B level; type: cell-based; in short: as §3
[7] = tested on: MELN; test: Effect on estradiol-induced transcription in human MELN cells assessed as inhibition of luciferase activity at 200 uM after 18 hrs relative to control; type: functional, cell-based; in short: as §2
[8] = tested on: MCF7; test: Antiproliferative activity against human MCF7 cells after 72 hrs by MTT assay; type: functional, cell-based; conditions: MCF7, 72 h
In short: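 MCF-7 cells were seeded at 5000 cells/well and, after 24 h, exposed to serial dilutions for 72 h. Survival was read by MTT. IC50 is the concentration giving 50% growth inhibition versus vehicle-treated cells. Values are the means of three experiments run in sextuplicate, with standard deviation.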

Compound | Activity [1] | Activity [2] | Activity [3] | Activity [4] | Activity [5] | Activity [6] | Activity [7] | IC50 [8]
CC1(C)C=Cc2cc(C(=O)Nc3c(O)c4ccccc4oc3=O)ccc2O1 | inactive | inactive | Active |  |  |  |  | 
COc1cccc(OC)c1C(=O)Nc1c(O)c2ccccc2oc1=O | Active | Active |  | Active |  |  |  | 
Cc1ccc(S(=O)(=O)Oc2c(NC(=O)c3ccc4c(c3)C=CC(C)(C)O4)c(=O)oc3ccccc23)cc1 | Active | Active |  | Active | Active | Active | Active | 35 µM
CCCCCCCCCCCCC(=O)Nc1c(-c2ccc(Cl)cc2)c2ccccc2oc1=O | inactive | inactive |  |  |  |  |  | 
CCCCCCCCCCCCC(=O)Nc1c(-c2cc(OC)c(OC)c(OC)c2)c2ccccc2oc1=O | inactive | inactive |  |  |  |  |  | 
CCCC(=O)Nc1c(OS(=O)(=O)c2ccc(C)cc2)c2ccccc2oc1=O | Active | Active |  | Active |  |  | Active | 75 µM
CCCCCCCCCCCCC(=O)Nc1c(OS(=O)(=O)c2ccc(C)cc2)c2ccccc2oc1=O | Active | Active |  | Active |  |  | Active | 50 µM
COc1ccc(-c2c(NC(=O)c3ccc(OC)cc3OC)c(=O)oc3ccccc23)cc1 | inactive | inactive |  |  |  |  |  | 
COc1ccccc1CC(=O)Nc1c(OS(=O)(=O)c2ccc(C)cc2)c2ccccc2oc1=O |  |  |  |  |  |  | Active | 
COc1ccc2cc(C(=O)Nc3c(O)c4ccccc4oc3=O)c(=O)oc2c1 | Active | Active |  | Active |  |  |  | 
CC(=O)Nc1c(O)c2ccccc2oc1=O | Active | Active |  | Active |  |  |  | 
COc1ccc(-c2c(NC(=O)c3cc(OC)c(OC)c(OC)c3)c(=O)oc3ccccc23)cc1 | inactive | inactive |  |  |  |  |  | 
CCCC(=O)Nc1c(-c2cc(OC)c(OC)c(OC)c2)c2ccccc2oc1=O | inactive | inactive |  |  |  |  |  | 
COc1cc(C(=O)Nc2c(OS(=O)(=O)c3ccc(C)cc3)c3ccccc3oc2=O)cc(OC)c1OC | Active | inactive |  | Active |  |  | Active | 40 µM
CCCCCCCCCCCCC(=O)Nc1c(-c2ccc(OC)cc2)c2ccccc2oc1=O | Active | Active |  | Active |  |  |  | 
COc1ccccc1CC(=O)Nc1c(O)c2ccccc2oc1=O | Active | Active |  | Active |  |  |  | 
Cc1ccc(S(=O)(=O)Oc2c(NC(=O)C3=Cc4ccccc4OC3)c(=O)oc3ccccc23)cc1 | Active | Active |  | Active |  |  | Active | 70 µM
CCCC(=O)Nc1c(O)c2ccccc2oc1=O | inactive | inactive |  |  |  |  | Active | 
CC1(C)CCc2cc(C(=O)Nc3c(O)c4ccccc4oc3=O)ccc2O1 | Active | Active |  | Active |  |  |  | 
